The source of these data is ChEMBL document CHEMBL1128520, “Synthesis of (dialkylamino)alkyl-disubstituted pyrimido[5,6,1- de]acridines, a novel group of anticancer agents active on a multidrug resistant cell line” (J Med Chem, 1995).

One series deals with L1210. As to the kind of experiment: The compound was tested in vitro for cytotoxic activity against L1210 Murine leukemia cell line. Conditions: Mus musculus. The class given is functional, cell-based. The essentials:
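Murine L1210 leukemia cells grown in suspension in RPMI 1640 with 5% fetal calf serum and penicillin/streptomycin, 37 °C, 5% CO2, passaged every 2–3 days. Log-phase cells seeded at 0.05×10^6 cells/mL. Exposure 48 h. Growth read by cellular protein content. EC50 is the concentration giving 50% growth inhibition. At least five runs, mean ± SEM.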

Series [1] in a line: Resistance Index is the ratio of EC50 of LoVo/Dx cell line and EC50 of LoVo cell line. The class given is functional.
Series [2] deals with LoVo. As to the kind of experiment: The compound was tested in vitro for cytotoxic activity against sensitive LoVo human colon adenocarcinoma cell line. It is filed as functional, cell-based. The essentials:
(§1)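 LoVo and doxorubicin-resistant LoVo/Dx monolayers grown in Ham's F-12 with 10% fetal calf serum, penicillin/streptomycin, L-glutamine and MEM vitamins, 37 °C, 5% CO2. Log-phase cells seeded at 0.02×10^6 cells/mL. Exposure 72 h. Growth measured by cellular protein content. EC50 is the concentration giving 50% growth inhibition. At least five runs, mean ± SEM.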

For series [3], the system named is LoVo. Put plainly: The compound was tested in vitro for cytotoxic activity against Doxorubicin resistant LoVo/Dx human colon adenocarcinoma cell line. It is filed as functional, cell-based. The essentials: as §1
Series [4] relates to Mus musculus. Put plainly: The compound was tested for anti tumor activity against P388 Murine Leukemia (%T/C = ratio of survival time of the treated to the control mice) at 1.56 mg/kg. It is filed as functional. An outline of the steps:
(§2)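 P388 leukemia cells, 10^6 per mouse, given ip on day 0 to (BALB/c × DBA/2) F1 hybrid mice; line kept by ip passage in DBA/2 mice. Groups of 6 treated and 12 control mice. %T/C = mean survival time of treated / control × 100; ≥125 taken as significant.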

Series [5] has as its system Mus musculus. As to the kind of experiment: The compound was tested for anti tumor activity against P388 Murine Leukemia (%T/C = ratio of survival time of the treated to the control mice) at 0.39 mg/kg. The class given is functional. An outline of the steps:
as §2

The subject of series [6] is Mus musculus. As to the kind of experiment: The compound was tested for anti tumor activity against P388 Murine Leukemia (%T/C = ratio of survival time of the treated to the control mice) at 0.19 mg/kg. The class given is functional. The essentials: as §2
Series [7] deals with Mus musculus. Put plainly: The compound was tested for anti tumor activity against P388 Murine Leukemia (%T/C = ratio of survival time of the treated to the control mice) at 0.78 mg/kg. It is filed as functional. The essentials:
as §2

For series [8], the species on record is Mus musculus. As to the kind of experiment: The compound was tested for toxicity (number of toxic deaths/total number of mice 7 days after the day 5 injection); 6/6. The class given is organism-based. Conditions: in vivo, 168 h.
For series [9], the species on record is Mus musculus. Put plainly: The compound was tested for toxicity (number of toxic deaths/total number of mice 7 days after the day 5 injection); 1/6. It is filed as organism-based. Conditions: in vivo, 168 h.
Series [10] concerns Mus musculus. As to the kind of experiment: The compound was tested for anti tumor activity against P388 Murine Leukemia (%T/C = ratio of survival time of the treated to the control mice) at 3.12 mg/kg. The class given is functional. The essentials:
as §2

For series [11], the species on record is Mus musculus. As to the kind of experiment: The compound was tested for toxicity (number of toxic deaths/total number of mice 7 days after the day 5 injection); 0/6. It is filed as organism-based. Conditions: in vivo, 168 h.

As a reminder, the EC50 is the midpoint of the concentration-response curve. A lower EC50 goes with greater potency. With `CCN(CC)CCNc1ccc2c(=O)n(CCN(C)C)c(=O)n3c4ccccc4c(=O)c1c23.Cl`, the figures for the EC50 in the series on L1210, in the series on LoVo [2] and in the series on LoVo [3] were 52 nM, 52 nM and 100 nM, respectively. Besides, in series [1], the Resistance index worked out at 1.9.

On to `CN(C)CCn1c(=O)c2ccc(Cl)c3c(=O)c4ccccc4n(c1=O)c23.Cl`, for which the results for the EC50 in the series on L1210, with LoVo [2] and with LoVo [3] were 500 nM, 1200 nM and 1400 nM, respectively. The Resistance index in [1] stood at 1.2.

Regarding `CN(C)CCCNc1ccc2c(=O)n(CCN(C)C)c(=O)n3c4ccccc4c(=O)c1c23.Cl`, the EC50 in the series with L1210 was found to be 63 nM; in the series with LoVo [2], 190 nM; in the series with LoVo [3] it was 160 nM. The Resistance index in series [1] is given as 0.8.

For `CN(C)CCn1c(=O)c2ccc(NCCN3CCNCC3)c3c(=O)c4ccccc4n(c1=O)c23.Cl`, the concentration giving a half-maximal response (EC50) came out at 210 nM in the series on L1210, 850 nM in the series on LoVo [2] and 1000 nM in the series with LoVo [3]. Further, the Resistance index in series [1] came out at 1.2.

What is called T/C is the result in the treated group divided by that in the control group, in per cent. As for `CN(C)CCNc1ccc2c(=O)n(CCN(C)C)c(=O)n3c4ccccc4c(=O)c1c23.Cl`, the EC50 with L1210 came out at 2.2 nM. For the same compound, the T/C in the series with Mus musculus [4] amounted to 100%; in the series on Mus musculus [5], 222%; in the series with Mus musculus [6], 166%; with Mus musculus [7], 222%; in the series on Mus musculus [10], 70%. For the same compound, the Toxicity in the series listed under Mus musculus [8] worked out at 6; in the series listed under Mus musculus [9] it was 1; in the series filed under Mus musculus [11], 0.

Turning to `Cl.O=C1c2ccccc2C(=O)c2c(NCCNCCO)ccc(NCCNCCO)c21`, the half-maximal effective concentration (EC50) amounted to 350 nM in the series with L1210, 640 nM in the series on LoVo [2] and 36800 nM in the series on LoVo [3]. For the same compound, in [1], the Resistance index was determined as 57.5.

As for `CN(C)CCn1c(=O)c2ccc(NCCNCCO)c3c(=O)c4ccccc4n(c1=O)c23.Cl`, the results for the EC50 in the series on L1210, with LoVo [2] and with LoVo [3] were 4.5 nM, 30 nM and 230 nM, respectively. In addition, the T/C was 167% in the series with Mus musculus [4]; 244% in the series on Mus musculus [5]; 189% with Mus musculus [6]; 233% in the series on Mus musculus [7]; 70% in the series on Mus musculus [10]. Further, in series [1], the Resistance index is 7.7. For the same compound, the Toxicity was 6 in the series filed under Mus musculus [8] and 0 in the series listed under Mus musculus [11].
